Published values pooled from the literature.
Compare with care: the assays were run in different laboratories.
Target: Serine/threonine-protein kinase D3 (PRKD3, Homo sapiens, UniProt O94806)
Sequence (O94806 1-890, as in one of the studies): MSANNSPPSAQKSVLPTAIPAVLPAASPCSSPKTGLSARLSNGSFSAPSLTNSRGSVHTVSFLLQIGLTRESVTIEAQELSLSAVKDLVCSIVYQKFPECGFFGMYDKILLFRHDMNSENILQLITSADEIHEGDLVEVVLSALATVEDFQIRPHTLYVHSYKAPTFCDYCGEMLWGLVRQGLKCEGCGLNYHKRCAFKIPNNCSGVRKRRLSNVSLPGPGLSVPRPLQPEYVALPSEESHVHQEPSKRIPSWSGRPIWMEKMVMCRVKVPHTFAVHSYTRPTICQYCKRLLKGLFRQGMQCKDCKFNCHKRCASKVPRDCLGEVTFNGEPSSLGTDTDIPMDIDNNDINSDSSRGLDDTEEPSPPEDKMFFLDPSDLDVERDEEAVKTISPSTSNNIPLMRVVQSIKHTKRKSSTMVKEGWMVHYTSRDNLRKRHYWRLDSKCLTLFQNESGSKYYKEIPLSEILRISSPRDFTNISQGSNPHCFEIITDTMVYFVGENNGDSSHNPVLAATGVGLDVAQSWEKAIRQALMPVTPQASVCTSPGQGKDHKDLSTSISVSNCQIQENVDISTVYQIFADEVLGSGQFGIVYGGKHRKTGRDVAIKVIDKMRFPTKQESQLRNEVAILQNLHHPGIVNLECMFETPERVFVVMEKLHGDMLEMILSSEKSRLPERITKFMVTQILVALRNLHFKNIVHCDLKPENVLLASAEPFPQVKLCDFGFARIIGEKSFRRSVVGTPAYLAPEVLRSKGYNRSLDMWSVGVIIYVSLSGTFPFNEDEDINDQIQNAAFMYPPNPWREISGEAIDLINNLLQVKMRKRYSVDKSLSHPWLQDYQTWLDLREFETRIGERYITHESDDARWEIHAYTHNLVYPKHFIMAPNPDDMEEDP

SMILES | assay | conditions | quantity | value
Cn1cc(-c2cc(F)cc(N3CCn4c(cc5c4CCCC5)C3=O)c2CO)cc(Nc2ccc(N3CCN(C4COC4)CC3)cn2)c1=O | enzyme activity, inhibitor | 0.1 µM | inhibition | 11%
N#CC1(c2ccccn2)CCN(Cc2cc(C(=O)O)c(=O)n3ccccc23)CC1 | cell-free assay, competition with immobilised ligand | 1 µM | remaining binding | 98%
Nc1ncc(-c2nc(N3CCOCC3)nc(N3CCOCC3)n2)c(C(F)F)n1 | binding, competition with immobilised ligand | 10 µM | remaining binding | 67%
COc1cc(Nc2ncc(F)c(Nc3ccc4c(n3)NC(=O)C(C)(C)O4)n2)cc(OC)c1OC | binding | 10 µM | inhibition | 0%
O=c1[nH]c2ccccc2n1C1CCN(Cc2ccc(-c3[nH]c4cc5ncnc5cc4nc3-c3ccccc3)cc2)CC1 | cell-free assay | 0.5 µM | remaining signal | 99.5%
COc1ncccc1-c1cnn2ccc(N3CCN(C(=O)OC(C)C)CC3)nc12 | binding, competition with immobilised ligand | 1 µM | remaining binding | 100%
Cn1cncc1[C@](O)(COc1ccc(C#N)cc1-c1ccc(OC(F)(F)F)cc1)c1ccc(C#N)cc1 | cell-free assay, competition with immobilised ligand | 1 µM | remaining binding | 100%
CC(C)(C)c1cc(C=C(C#N)C#N)cc(Br)c1O | enzyme activity, inhibitor | 0.5 µM | remaining activity | 92.7%
Cc1nn(C)cc1-c1nc2c(N3CCN(Cc4ccc(Cl)cc4)CC3)c(Cl)cnc2[nH]1 | binding, competition with immobilised ligand | 1 µM | remaining binding | 100%
